The term MIC denotes the lowest concentration that inhibits growth of the organism. Higher therefore signals a less susceptible organism.

Converted amounts (≈) assume the structure as drawn.

The test system of one experiment is Enterobacter cloacae. As to the kind of experiment: Antibacterial activity against gram negative organism, […] (MA2646). Type of experiment: functional.
Experiment [1] relates to Mus musculus. As to the kind of experiment: In vivo subcutaneous protective dose was determined in female charles river CD-1 mice infected with Streptococcus pneumoniae. As to conditions: sc, read-out: PD50. Type of experiment: functional. The gist of the method: (§1)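 Acute lethal systemic infection model in mice; drug given by subcutaneous injection; potency read out as median protective dose (PD50), in mg/kg.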

Experiment [2] has as its system Mus musculus. As to the kind of experiment: In vivo oral protective dose was determined in female charles river CD-1 mice infected with Escherichia coli (vogel). Type of experiment: functional. As to conditions: Mus musculus, po; read-out: PD50. The gist of the method:
(§2)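 Acute lethal systemic infection model in mice; drug given orally by gavage; potency read out as median protective dose (PD50), in mg/kg.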

Experiment [3] concerns Mus musculus. As to the kind of experiment: In vivo oral protective dose was determined in female charles river CD-1 mice infected with Streptococcus pneumoniae. Type of experiment: functional. Particulars: read-out: PD50. The gist of the method:
as §2

Experiment [4] concerns Mus musculus. As to the kind of experiment: In vivo subcutaneous protective dose was determined in female charles river CD-1 mice infected with Escherichia coli (vogel). Type of experiment: functional. Particulars: sc, read-out: PD50. The method in brief:
as §1

A further experiment concerns Bacteria. As to the kind of experiment: Antibacterial activity was determined against gram negative organism, Providencia rettgeri. (M1771). Type of experiment: functional. The gist of the method: (§3)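 MIC by standard microtitration against a panel of 10 representative Gram-negative and Gram-positive organisms; values reported in µg/mL.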
Experiment [5] is described as follows: MIC ratio measured as the mean MICs of gram-negative bacteria. Type of experiment: functional. The method in brief: (§4)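 Geometric mean of the MICs (µg/mL) over the Gram-negative or the Gram-positive strains of the 10-organism microtitration panel, calculated separately for each class.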
Experiment [6] in a line: MIC ratio measured as the mean MICs of gram-positive bacteria. Type of experiment: functional. The gist of the method:
as §4

Experiment [7] addresses DNA gyrase (Escherichia coli) (UniProt P0AES6+P0AES4).
The next experiment relates to Escherichia coli. As to the kind of experiment: Antibacterial activity was determined against gram negative organism, E. coli(vogel). Type of experiment: functional. The gist of the method: as §3
A further experiment concerns Klebsiella pneumoniae. As to the kind of experiment: Antibacterial activity was determined against gram negative organism, K. pneumoniae (MGH-2). Type of experiment: functional. The gist of the method:
as §3

The subject of another experiment is Pseudomonas aeruginosa. As to the kind of experiment: Antibacterial activity was determined against gram negative organism, Pseudomonas aeruginosa (UI-18). Type of experiment: functional. The gist of the method: as §3
A further experiment concerns Streptococcus pneumoniae. As to the kind of experiment: Antibacterial activity was determined against gram positive organism, Streptococcus pneumoniae (SV-1). Type of experiment: functional. The method in brief:
as §3

In a further experiment the test system is Enterococcus faecalis. As to the kind of experiment: Antibacterial activity was determined against gram positive organism, Streptococcus faecalis (MGH-2). Type of experiment: functional. The method in brief:
as §3

For the next experiment, the system named is Streptococcus pyogenes. As to the kind of experiment: Antibacterial activity was determined against gram positive organism, Streptococcus pyogenes (C203). Type of experiment: functional. The gist of the method: as §3
The subject of experiment [8] is Staphylococcus aureus. As to the kind of experiment: Antibacterial activity was determined against gram positive organism, Staphylococcus aureus (H228). Type of experiment: functional. The method in brief:
as §3

For experiment [9], the system named is Staphylococcus aureus. As to the kind of experiment: Antibacterial activity was determined against gram positive organism, Staphylococcus aureus (UC76). Type of experiment: functional. The method in brief:
as §3

Regarding `O=C(O)c1cn(C2CC2)c2c(F)c(N3CCNCC3)c(F)cc2c1=O`, the results for the MIC against Enterobacter cloacae and in the experiment with Bacteria were 0.05 µg/mL (≈ 0.143 µM) and 0.1 µg/mL (≈ 0.286 µM), respectively. Further, the ED50 was determined as 29 mg/kg with Mus musculus [1], 0.45 mg/kg with Mus musculus [2], 59 mg/kg with Mus musculus [3] and 0.25 mg/kg in the experiment on Mus musculus [4]. Moreover, the results for the Ratio in experiment [5] and in experiment [6] were 0.076 and 0.4, respectively. Moreover, the DNA cleavage in [7] stood at 0.5 µg/mL.

For the compound `Cc1c(F)c(N2CCNC(C)C2)cc2c1c(=O)c(C(=O)O)cn2-c1ccc(F)cc1F` (stereo unspecified), the MIC turned out to be 0.2 µg/mL (≈ 0.464 µM) in the experiment on Enterobacter cloacae; 0.1 µg/mL (≈ 0.232 µM) with Escherichia coli; 0.4 µg/mL (≈ 0.927 µM) against Klebsiella pneumoniae; 1.6 µg/mL (≈ 3.71 µM) in the experiment with Pseudomonas aeruginosa; 0.8 µg/mL (≈ 1.85 µM) against Bacteria; 0.05 µg/mL (≈ 0.116 µM) against Streptococcus pneumoniae. Also, the MIC came to 0.4 µg/mL (≈ 0.927 µM) against Enterococcus faecalis, 0.1 µg/mL (≈ 0.232 µM) against Streptococcus pyogenes, 0.1 µg/mL (≈ 0.232 µM) in the experiment with Staphylococcus aureus [8] and 0.025 µg/mL (≈ 0.0579 µM) against Staphylococcus aureus [9]. The Ratio was 0.4 in [5] and 0.087 in experiment [6]. The same compound registered a DNA cleavage in [7] of 1.75 µg/mL.

As to `CC1CN(c2cc3c(cc2F)c(=O)c(C(=O)O)cn3C2CC2)CCN1` (stereo unspecified), the MIC with Klebsiella pneumoniae was found to be 0.05 µg/mL (≈ 0.145 µM); against Pseudomonas aeruginosa, 0.4 µg/mL (≈ 1.16 µM); in the experiment with Bacteria, 0.1 µg/mL (≈ 0.29 µM); with Streptococcus pneumoniae it was 0.2 µg/mL (≈ 0.579 µM); in the experiment with Enterococcus faecalis, 0.4 µg/mL (≈ 1.16 µM); in the experiment with Streptococcus pyogenes it was 0.2 µg/mL (≈ 0.579 µM). Besides, the MIC against Staphylococcus aureus [8] was 0.4 µg/mL (≈ 1.16 µM); against Staphylococcus aureus [9], 0.1 µg/mL (≈ 0.29 µM). The ED50 was found to be 12 mg/kg in the experiment with Mus musculus [1], 1 mg/kg with Mus musculus [2], 39 mg/kg with Mus musculus [3] and 0.4 mg/kg with Mus musculus [4]. Moreover, the Ratio in [5] was 0.066; in [6], 0.23.

Take `Cc1c(F)c(N2CCC(C)(CN)C2)cc2c1c(=O)c(C(=O)O)cn2C1CC1` (stereo unspecified): the MIC in the experiment with Enterobacter cloacae is 0.1 µg/mL (≈ 0.268 µM); in the experiment on Escherichia coli it was 0.1 µg/mL (≈ 0.268 µM); in the experiment on Klebsiella pneumoniae, 0.4 µg/mL (≈ 1.07 µM); in the experiment with Pseudomonas aeruginosa, 1.6 µg/mL (≈ 4.28 µM); in the experiment with Bacteria, 0.8 µg/mL (≈ 2.14 µM); with Streptococcus pneumoniae it was 0.006 µg/mL (≈ 0.0161 µM). Besides, the MIC against Enterococcus faecalis turned out to be 0.1 µg/mL (≈ 0.268 µM); against Streptococcus pyogenes, 0.013 µg/mL (≈ 0.0348 µM); in the experiment on Staphylococcus aureus [8] it was 0.025 µg/mL (≈ 0.0669 µM); in the experiment on Staphylococcus aureus [9], 0.006 µg/mL (≈ 0.0161 µM). Besides, the Ratio is 0.35 in [5] and 0.016 in [6]. Besides, the DNA cleavage in experiment [7] was found to be 0.75 µg/mL.

Take `Cc1c(F)c(N2CCC(N)C2)c(Cl)c2c1c(=O)c(C(=O)O)cn2C1CC1` (stereo unspecified): the MIC came to 0.05 µg/mL (≈ 0.132 µM) against Enterobacter cloacae; 0.013 µg/mL (≈ 0.0342 µM) in the experiment with Escherichia coli; 0.05 µg/mL (≈ 0.132 µM) in the experiment with Klebsiella pneumoniae; 0.2 µg/mL (≈ 0.527 µM) in the experiment with Pseudomonas aeruginosa; 0.05 µg/mL (≈ 0.132 µM) with Bacteria; 0.025 µg/mL (≈ 0.0658 µM) against Streptococcus pneumoniae. Also, the MIC is 0.05 µg/mL (≈ 0.132 µM) against Enterococcus faecalis, 0.05 µg/mL (≈ 0.132 µM) in the experiment with Streptococcus pyogenes, 0.025 µg/mL (≈ 0.0658 µM) with Staphylococcus aureus [8] and 0.013 µg/mL (≈ 0.0342 µM) in the experiment with Staphylococcus aureus [9]. The Ratio in [5] is 0.05; in [6], 0.029. Also, the DNA cleavage in [7] stood at 0.3 µg/mL.

On to `CCn1cc(C(=O)O)c(=O)c2cc(F)c(N3CCC(N)C3)cc21` (stereo unspecified), for which the MIC against Enterobacter cloacae came out at 0.1 µg/mL (≈ 0.313 µM); against Escherichia coli, 0.1 µg/mL (≈ 0.313 µM); against Klebsiella pneumoniae, 0.2 µg/mL (≈ 0.626 µM); against Pseudomonas aeruginosa, 0.8 µg/mL (≈ 2.51 µM); in the experiment on Bacteria, 0.2 µg/mL (≈ 0.626 µM); in the experiment on Streptococcus pneumoniae it was 0.4 µg/mL (≈ 1.25 µM). Moreover, the MIC was 0.8 µg/mL (≈ 2.51 µM) in the experiment on Enterococcus faecalis, 0.4 µg/mL (≈ 1.25 µM) in the experiment with Streptococcus pyogenes, 0.8 µg/mL (≈ 2.51 µM) against Staphylococcus aureus [8] and 0.1 µg/mL (≈ 0.313 µM) in the experiment with Staphylococcus aureus [9]. Further, the Ratio came to 0.2 in [5] and 0.4 in [6]. The compound further gave a DNA cleavage in experiment [7] of 2.5 µg/mL.

As to `CCn1cc(C(=O)O)c(=O)c2c(C)c(F)c(N3CCNCC3)c(F)c21`, the MIC against Enterobacter cloacae was determined as 0.05 µg/mL (≈ 0.142 µM); with Escherichia coli, 0.05 µg/mL (≈ 0.142 µM); against Klebsiella pneumoniae it was 0.2 µg/mL (≈ 0.569 µM); against Pseudomonas aeruginosa it was 1.6 µg/mL (≈ 4.55 µM); against Bacteria, 0.4 µg/mL (≈ 1.14 µM); in the experiment on Streptococcus pneumoniae, 6.3 µg/mL (≈ 17.9 µM). Besides, the MIC was determined as 3.1 µg/mL (≈ 8.82 µM) against Enterococcus faecalis, 12.5 µg/mL (≈ 35.6 µM) in the experiment with Streptococcus pyogenes, 0.8 µg/mL (≈ 2.28 µM) with Staphylococcus aureus [8] and 0.2 µg/mL (≈ 0.569 µM) in the experiment with Staphylococcus aureus [9]. The Ratio was found to be 0.2 in [5] and 2.08 in experiment [6]. The compound also showed a DNA cleavage in [7] of 7.5 µg/mL.

With `Cc1c(F)c(N2CCNCC2)cc2c1c(=O)c(C(=O)O)cn2-c1ccc(F)cc1F`, the MIC against Enterobacter cloacae was 0.05 µg/mL (≈ 0.12 µM); with Escherichia coli, 0.05 µg/mL (≈ 0.12 µM); in the experiment on Klebsiella pneumoniae it was 0.1 µg/mL (≈ 0.24 µM); in the experiment on Pseudomonas aeruginosa it was 0.8 µg/mL (≈ 1.92 µM); in the experiment with Bacteria, 0.2 µg/mL (≈ 0.479 µM); in the experiment on Streptococcus pneumoniae, 0.05 µg/mL (≈ 0.12 µM). Besides, the MIC in the experiment on Enterococcus faecalis was 0.2 µg/mL (≈ 0.479 µM); against Streptococcus pyogenes, 0.1 µg/mL (≈ 0.24 µM); against Staphylococcus aureus [8], 0.1 µg/mL (≈ 0.24 µM); in the experiment with Staphylococcus aureus [9], 0.025 µg/mL (≈ 0.0599 µM). The Ratio in experiment [5] came to 0.13; in experiment [6], 0.076. Besides, in [7], the DNA cleavage is 3 µg/mL.

Source of the values: ChEMBL document CHEMBL1125920, “Synthesis and biological activity of 5-alkyl-1,7,8-trisubstituted-6-fluoroquinoline-3-carboxylic acids” (1991).
